The structures appear in SMILES notation. Out of some 360,000 compounds screened, about 1,700 (0.47%) were called active. This excerpt belongs to a sample that is enriched for actives. Values without a mark were called inactive.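 The calls were made as follows: active = inhibition above its plate's cutoff, the mean of tested wells on that plate plus 3 SD (cut at about 29% in these data); inactive = the rest.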

This test deals with Melanocortin receptor 4 (Homo sapiens) (UniProt P32245). Kind of test: blockers of MC4R Gs-cAMP response – cell-based, TR-FRET, antagonist arm of biased-ligand search, primary screen (AID 540295).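 Also: 0% = Melanotan II alone and 100% = Melanotan II plus saturating MCL0020.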 The following applies: MC4R-expressing cells, MTII-stimulated cAMP, LANCE TR-FRET; at 6.5 µM; active compounds read high. Summed up: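 Material: human MC4R-expressing U2OS cells. Probe or stimulus: Melanotan II challenge. Dosing: 6.5 µM single dose. Times: 30-min compound, 1-h challenge, 1-h detection, room temperature. Technique: TR-FRET with Eu-cAMP and labeled anti-cAMP, 671 nm. Replication: singlicate.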
Sequence of Melanocortin receptor 4 (Homo sapiens) (P32245 whole entry, looked up): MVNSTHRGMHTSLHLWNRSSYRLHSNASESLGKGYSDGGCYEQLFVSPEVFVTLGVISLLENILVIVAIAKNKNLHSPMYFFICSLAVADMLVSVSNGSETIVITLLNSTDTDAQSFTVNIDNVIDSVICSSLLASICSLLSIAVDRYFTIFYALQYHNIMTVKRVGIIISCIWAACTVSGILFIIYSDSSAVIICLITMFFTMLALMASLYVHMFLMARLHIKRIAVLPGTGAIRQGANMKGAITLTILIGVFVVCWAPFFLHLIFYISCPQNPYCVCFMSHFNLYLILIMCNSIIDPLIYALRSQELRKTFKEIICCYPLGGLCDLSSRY
(TR-FRET usually uses a lanthanide donor and a delayed reading to cut background.)
As usually defined, the inhibition is the drop in the measured response relative to a control, in per cent. With `Cn1c(SCc2ccc(F)cc2)nnc1-c1ccncc1`, the inhibition was 0.33%.

Turning to `CCc1ccc2oc(=O)cc(CN3CCCCC3C)c2c1` (stereo not drawn), the inhibition is 10.6%.

With `COc1ccc(NS(=O)(=O)c2ccc(C)c(C(=O)NNC(=O)c3csc(N4CCOCC4)n3)c2)cc1`, the inhibition was -2.21%.

`CCOc1ccc(OCC(=O)Nc2c3c(nn2C(C)(C)C)CS(=O)(=O)C3)cc1`: the inhibition is 1.77%.

Turning to `CC(C)c1ccc(NC(=O)CCN2C(=O)c3ccc([N+](=O)[O-])cc3C2=O)cc1`, the inhibition was 7.45%.

As for `CC(CC(=O)C1C(C)C=CCC1(C)C)NNC(N)=O` (stereo not drawn), the inhibition was 0.06%.

Take `Cc1c(CCC(=O)O)c(=O)oc2cc(OCc3ccc(Br)cc3)ccc12`: the inhibition is 29.8% (active).

For the molecule `CC(C(=O)O)n1cnc2sc3c(c2c1=O)CCCC3` (stereo not drawn), the inhibition was -7.65%.

Turning to `CC1C(C)N(C(=O)CCl)c2ccccc2N1C(=O)CCl` (stereo not drawn), the inhibition is -4%.

Take `COc1cc([N+](=O)[O-])ccc1NC(=O)COC(=O)CCOc1ccc(C)cc1`: the inhibition was 7.73%.

For the molecule `CN(C)/C=C(/C(=O)c1ccc(F)cc1)S(=O)(=O)c1ccc(F)cc1`, the inhibition was -0.11%.

`COc1cccc(NC(=O)Cn2c3ccccc3c3nc4n(c(=O)c32)CCS4)c1`: the inhibition is 19.8%.

Consider `CCOC(=O)C1(Cc2ccccc2C(F)(F)F)CCN(C(=O)c2cc(C)n(C)n2)CC1`, for which the inhibition was 5.76%.

In the case of `O=C(c1ccc(Cl)c(S(=O)(=O)N2CCCCCC2)c1)N1CCN(c2ccc(O)cc2)CC1`, the inhibition was -1.58%.

As for `COc1ccc(NC2CCCN(C(=O)c3ccccc3-c3ncc[nH]3)C2)cc1` (stereo not drawn), the inhibition was 4.61%.

Take `Cc1cc(C)c(NC(=O)CN2C(=O)NC(Cc3ccccc3)C2=O)c(C)c1` (stereo not drawn): the inhibition is -8.57%.

As for `Cc1cc(=O)n2nc(N3CCCC(C(=O)N4CCN(C)CC4)C3)sc2n1` (stereo not drawn), the inhibition is 0.44%.

Regarding `Cc1ccc(C)c(NS(=O)(=O)c2ccc(OCC(=O)NCc3cccnc3)cc2)c1`, the inhibition is -2.79%.

`OC(CN1C2=NCCCN2c2ccccc21)c1ccc(Br)cc1` (stereo not drawn): the inhibition is -7.35%.

For the molecule `Cc1ccc(S(=O)(=O)N2CCCC2C(=O)NCc2ccco2)cc1` (stereo not drawn), the inhibition is -0.46%.

For `CC(OC(=O)C1CC(=O)N(Cc2ccccc2)C1)C(=O)Nc1ccccc1[N+](=O)[O-]` (stereo not drawn), the inhibition is -5.04%.

As for `O=C(c1ccccc1)N1CCN(c2cc(-c3ccccc3)nc3cc(-c4cccc(Cl)c4)nn23)CC1`, the inhibition is 1.52%.

On to `O=C(O)CN1C(=O)CC(Cc2ccccc2)C1=O` (stereo not drawn), for which the inhibition is -3.51%.

`CCCC(C(=O)n1nc(C)cc1C)C(NS(=O)(=O)c1ccc(C)cc1)c1ccccc1` (stereo not drawn): the inhibition was 34.4% (active).

`Cc1nnc(N/N=C/C2CC=CCC2)[nH]c1=O` (stereo not drawn): the inhibition was 33.9% (active).

In the case of `O=C(COC(=O)c1cnc(Cl)c(Cl)c1)NCc1ccco1`, the inhibition was 10.1%.

As for `Cc1ccc(S(=O)(=O)CCC(=O)OCc2ccccc2)cc1`, the inhibition was 3.4%.

With `COc1cccc(OCC(=O)NCCS(=O)(=O)N2CCN(c3ccccc3)CC2)c1`, the inhibition is 1.47%.

On to `NC(=O)CSc1nnc(NC(=O)c2ccc(Br)o2)s1`, for which the inhibition was -2.81%.

Take `COC(=O)/C(=C1\Oc2ccc(C(C)(C)C)cc2S1)C(F)(F)F`: the inhibition is 13.2%.

For `O=C1C=CC(=O)N1c1ccc(N2CCCCC2)cc1`, the inhibition was 43.8% (active).

Consider `CN(C)C(CNC(=O)CCCOc1ccccc1)c1ccco1` (stereo not drawn), for which the inhibition was 29.7% (active).

For the molecule `CC(C)CC(=O)Nc1cc(C(F)(F)F)ccc1N1CCOCC1`, the inhibition was 8.93%.

As to `O=C(Oc1ccc(-c2nnco2)cc1)c1ccc(F)c(S(=O)(=O)N2CCOCC2)c1`, the inhibition was 16.3%.

On to `COC(=O)c1sc(-c2ccc(C(C)(C)C)cc2)cc1NC(=O)/C=C/C(=O)O`, for which the inhibition is 37.3% (active).

Regarding `CCC(=O)Nc1ccc(S(=O)(=O)NCC2CCCO2)cc1` (stereo not drawn), the inhibition is 6.76%.

With `COC(=O)COc1ccc(C2NC(=O)NC(C)=C2C(=O)NCc2ccccc2)cc1OC` (stereo not drawn), the inhibition is 21.9%.

On to `CCOC(=O)CSc1nc(N2CCOCC2)c2c(c1C#N)CC(C(C)C)OC2` (stereo not drawn), for which the inhibition is 28.7% (active).

As for `CCCC/C(C)=N/NC(=O)NC1CCCCC1`, the inhibition is 6.08%.

For `COc1ccc(OC)c(S(=O)(=O)Nc2c(C)nn(C)c2C)c1`, the inhibition is -0.88%.

`O=C(COC(=O)c1c2c(nc3ccccc13)CCCC2)c1ccc(Br)s1`: the inhibition is 33.9% (active).

As for `Cc1ccccc1N1CC(C(=O)Nc2ccc3c(c2)OCO3)CC1=O` (stereo not drawn), the inhibition was 8.22%.

As for `O=C(OCC(=O)N1CCCCCC1)c1ccc(Cl)nc1`, the inhibition was 2.21%.

`O=S(=O)(NCC1CCCO1)c1cnc(Cl)c(Cl)c1` (stereo not drawn): the inhibition is 24.7%.

For `O=C(OCC(=O)N1CCCC1)c1ccc(Cl)nc1`, the inhibition was -3.4%.

For `CCOC(=O)C1=CN(Cc2ccc(Br)cc2)S(=O)(=O)NC1C` (stereo not drawn), the inhibition is 1.79%.

In the case of `O=C1CCC(=O)N(c2ccccc2)N1`, the inhibition is 22.5%.

Regarding `COc1cccc(CSc2nc3nc(C)cc(C)n3n2)c1`, the inhibition is -3.34%.

As for `COC(=O)c1c(C)[nH]c(C)c1-c1ccc([N+](=O)[O-])cc1`, the inhibition is -0.44%.

Take `Cc1c(Cl)cccc1NC(=S)NCC(O)c1ccccc1` (stereo not drawn): the inhibition is 3.92%.

Turning to `Cc1ccc(S(=O)(=O)Nc2nc(C)cc(-n3nc(C)cc3C)n2)cc1`, the inhibition was 14.3%.

`O=C(CSc1nc(Nc2ccccc2)nc(N2CCOCC2)n1)Nc1cc(Cl)ccc1O`: the inhibition was -4.1%.

On to `O=C(Nc1ccccc1)c1nnsc1S(=O)(=O)c1ccc(Cl)cc1`, for which the inhibition was 22.3%.

In the case of `O=C1c2ccccc2C(=O)N1CCc1nn[nH]n1`, the inhibition was 14.6%.

With `Cc1cccc(-n2ncc(Cl)c(Cl)c2=O)c1`, the inhibition is 27.8%.

As to `O=C(O)C(=Cc1ccc([N+](=O)[O-])cc1)CCc1ccccc1`, the inhibition was -2.43%.

Take `O=C(Nc1ccccc1Cl)/C(Cl)=C(\Cl)S(=O)c1ccccc1` (stereo not drawn): the inhibition is 34.9% (active).

Consider `CCN(CC)S(=O)(=O)c1ccc(Cl)c(C(=O)NCCN2CCOCC2)c1`, for which the inhibition was -2.31%.

Regarding `Cc1ccc(NC(=O)CCNC(=O)c2ccc([N+](=O)[O-])cc2)cc1S(=O)(=O)N1CCOCC1`, the inhibition is -2.86%.

`C[C@@H](NC(=O)c1nc[nH]c1C(=O)N1CCN(C(=O)OC(C)(C)C)CC1)c1ccccc1`: the inhibition is 15.2%.

Turning to `COC(=O)c1ccccc1NC(=O)Cc1ccccc1OC`, the inhibition is 18.4%.

Regarding `O=S(=O)(NCc1ccco1)c1cnc(Cl)c(Cl)c1`, the inhibition was 44.9% (active).

On to `Cc1ccc(CSc2nnc(-c3cnccn3)n2C)cc1`, for which the inhibition is 29.1% (active).

As to `Cc1ccccc1-c1n[nH]c(=S)n1/N=C/c1ccc(-c2ccccc2Br)o1`, the inhibition was 28.7% (active).

Consider `Cc1ccc(S(=O)(=O)CCC(=O)OCC(=O)N(C)C2CCS(=O)(=O)C2)cc1` (stereo not drawn), for which the inhibition is 0.56%.

With `Cc1cc(=O)oc2c3c(cc(OCC(=O)NCC(O)c4ccccc4)c12)OC(C)(C)CC3` (stereo not drawn), the inhibition was 14.2%.

In the case of `CCN(CC(=O)NCCCN1CCOCC1)S(=O)(=O)c1cc(Cl)ccc1Cl`, the inhibition is 30.2% (active).

Turning to `O=C(O)CCn1cc(/C=C/C(=O)c2ccc(Cl)cc2)c(-c2cccc(Br)c2)n1`, the inhibition was 32.5% (active).

As to `CC(NC(=O)COc1ccccc1)C(=O)NC1=NCCS1` (stereo not drawn), the inhibition is 0.52%.

In the case of `O=C1c2ccccc2S(=O)(=O)c2cc(N3CCN(c4ccccn4)CC3)ccc21`, the inhibition is 11.1%.

As for `O=C(Cn1nnc2ccccc2c1=O)Nc1cc(C(F)(F)F)ccc1N1CCOCC1`, the inhibition was 30.3% (active).

Turning to `Cc1ccc(NC(=O)c2c(NC(=O)CCC(=O)O)sc3c2CCCCC3)cc1`, the inhibition is 32% (active).

In the case of `Cc1csc(CN(C)C(=O)CC2C(=O)NCCN2CC(C)(C)C)n1` (stereo not drawn), the inhibition is 4.33%.

For the molecule `O=C(OCc1ccc([N+](=O)[O-])cc1)C1CC(=O)N(Cc2ccccc2Cl)C1` (stereo not drawn), the inhibition was 7.18%.

Take `Cc1ccccc1SCC(=O)OCC(=O)N1CC(=O)Nc2ccccc21`: the inhibition was 0.86%.

In the case of `COc1cc(C(=O)N2CCOC23CCN(Cc2ccccc2)CC3)cc(OC)c1OC`, the inhibition was 0.19%.

Consider `NC1=NC2(CCCCC2)N(c2ccc(F)cc2F)C(N)=N1`, for which the inhibition is 1.15%.

As for `CCc1nn(CCCC(=O)Nc2ccc(C)cc2C)c(=O)c2cc3occc3n12`, the inhibition is -1.71%.

`N#C/C=C1\Sc2ccccc2C(=O)N1CC(=O)N1CCN(S(=O)(=O)c2ccccc2)CC1`: the inhibition was 33.4% (active).

Consider `O=C(CCc1nnc(Cc2ccc3c(c2)OCO3)o1)NCCc1ccccc1Cl`, for which the inhibition was 2.77%.

Take `O=C(Nc1ccc(F)c([N+](=O)[O-])c1)C1CC(=O)N(Cc2ccccc2)C1` (stereo not drawn): the inhibition is 35.5% (active).

As for `COc1ccc(S(=O)(=O)N2CCSCC2)cc1`, the inhibition was 2.98%.

Consider `COc1ccc(S(=O)(=O)NC(=O)C2(C)CCN2C(=O)c2ccccc2CCc2ccccc2)cc1` (stereo not drawn), for which the inhibition is -3.11%.

With `CCC1(C)Cc2c(sc3[nH]c(=S)n(Cc4ccccc4)c(=O)c23)CO1` (stereo not drawn), the inhibition was 3.15%.

`O=C(Nc1ccc(S(=O)(=O)Nc2nccs2)cc1)c1cccc(S(=O)(=O)N2CCOCC2)c1`: the inhibition is 13.1%.

Consider `CCCCCOc1ccc(/C=C/C(=O)NCCc2nc3ccccc3[nH]2)cc1OC`, for which the inhibition was 6.2%.

As for `Cc1ccc(Sc2cc(C(=O)c3ccccc3C(=O)O)ccc2[N+](=O)[O-])cc1`, the inhibition is -7.09%.

As to `C=CCn1c2ccccc2c2nnc(SCc3[nH]c(=O)[nH]c3C(=O)CCCCC(=O)OCC)nc21`, the inhibition is -12.2%.

Source of the values: PubChem BioAssay AID540295 (The Scripps Research Institute Molecular Screening Center, 2011).
